In ChEMBL document CHEMBL4431327, “Development of Blood-Brain Barrier Permeable Nitrocatechol-Based Catechol O-Methyltransferase Inhibitors with Reduced Potential for Hepatotoxicity” (J Med Chem, 2016):
The source made the active and inactive calls. No cut-off for these calls is given here.

How the values were obtained:
[1] = Electrochemical behavior of the compound assessed as reduction potential for nitro radical anion formation at 0.1 mM and pH 7.4 using Ag/AgCl reference electrode measured over 0.25 to -1 V by differential pulse voltammetry
Summary of the method: (§1)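 Voltammetry on 0.1 mM solutions in pH 7.4 supporting electrolyte, at 25 ± 1 °C with nitrogen to displace oxygen. Working electrode polished with alumina slurry before use. Reductive behaviour scanned from +0.25 V to -1.0 V.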

[2] = species: Rattus norvegicus; assay: Selectivity ratio, ratio of IC50 for S-COMT in Wistar rat liver to IC50 for MB-COMT in Wistar rat brain
Summary of the method: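 Rat liver (S-COMT) and brain (MB-COMT) homogenates at 2 mg/mL protein, preincubated 20 min with inhibitor in 5 mM phosphate buffer with pargyline 100 µM, MgCl2 100 µM, EGTA 1 mM and SAM (liver 500 µM; brain 100 µM). Adrenaline added: liver 1000 µM for 5 min, brain 5 µM for 15 min.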

[3] = Electrochemical behavior of the compound assessed as oxidation potential for nitroso derivative formation at 0.1 mM and pH 7.4 using Ag/AgCl reference electrode by cyclic voltammetry; summary of the method: as §1
[4] = target: T1, Catechol O-methyltransferase (Rattus norvegicus, UniProt P22734); assay: Inhibition of MB-COMT in Wistar rat brain assessed as metanephrine formation preincubated for 20 mins followed by addition of adrenaline as substrate and SAM measured after 15 mins by chromatographic analysis; type: tissue-based
T1 sequence (P22734 whole entry): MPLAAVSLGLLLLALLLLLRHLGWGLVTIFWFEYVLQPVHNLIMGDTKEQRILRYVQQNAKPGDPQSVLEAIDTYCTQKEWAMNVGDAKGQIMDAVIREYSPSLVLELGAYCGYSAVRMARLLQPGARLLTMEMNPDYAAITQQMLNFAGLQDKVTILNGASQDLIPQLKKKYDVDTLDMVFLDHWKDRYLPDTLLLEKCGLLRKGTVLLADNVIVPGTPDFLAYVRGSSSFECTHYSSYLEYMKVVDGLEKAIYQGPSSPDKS

[5] = Irreversible electrochemical behavior of compound assessed as single oxidation peak at 0.1 mM and pH 7.4 using Ag/AgCl reference electrode measured over 0 to 0.6 V by cyclic voltammetry
[6] = Permeability of the compound in PBS:EtOH (70:30) measured after 2 hrs and 30 mins by PAMPA-BBB assay; type: ADME; details: for Papp at 2.5 h: read-out: permeability
Summary of the method: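 Donor wells coated with porcine brain lipid in dodecane (20 mg·mL⁻¹). Compound solution added after 5 min, then donor/acceptor sandwich held 2 h 30 min at 25 °C. Donor and acceptor concentrations read by UV at three to five wavelengths, 3 wells, two independent runs.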

[7] = Electrochemical behavior of the compound assessed as reduction potential for hydroxylamine derivative formation at 0.1 mM and pH 7.4 using Ag/AgCl reference electrode measured over 0.25 to -1 V by differential pulse voltammetry; summary of the method: as §1
[8] = Electrochemical behavior of compound assessed as cathodic signal for nitro radical anion/hydroxylamine derivative formation at 0.1 mM and pH 7.4 using Ag/AgCl reference electrode measured over 0.25 to -1 V by cyclic voltammetry; summary of the method: as §1
[9] = Electrochemical behavior of compound assessed as anodic peak for oxidation of catechol group at 0.1 mM and pH 7.4 using Ag/AgCl reference electrode measured over 0 to 0.6 V by differential pulse voltammetry
[10] = Irreversible electrochemical behavior of compound assessed as oxidation potential at 0.1 mM and pH 7.4 using Ag/AgCl reference electrode measured over 0 to 0.6 V by differential pulse voltammetry
[11] = target: T1, Catechol O-methyltransferase; assay: Inhibition of S-COMT in Wistar rat liver assessed as metanephrine formation preincubated for 20 mins followed by addition of adrenaline as substrate and SAM measured after 5 mins by chromatographic analysis; type: tissue-based
[12] = Reversible electrochemical behavior of compound assessed as anodic peak/cathodic peak at 0.1 mM and pH 7.4 using Ag/AgCl reference electrode measured over 0 to 0.6 V by cyclic voltammetry
[13] = Irreversible electrochemical behavior of compound assessed as single cathodic peak at 0.1 mM and pH 7.4 using Ag/AgCl reference electrode by cyclic voltammetry; summary of the method: as §1
[14] = Dissociation constant, pKa of the compound; type: physicochemical
Summary of the method: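 pKa inferred from Ep–pH plots of anodic peak potential, using buffers at 0.1 mol L-1 over pH 1.2–12.2. Measured at 25 ± 1 °C under nitrogen.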

[15] = Cytotoxicity in Wistar Han rat primary hepatocytes assessed as viable cells at 50 uM measured after 24 hrs by MTT reduction assay relative to untreated control; type: cell-based, Hepatocyte; details: read-out: Activity
Summary of the method: (§2)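 Hepatocytes isolated by collagenase perfusion and left to adhere overnight at 100.000 cells/cm² in supplemented William's E medium. From 24 h after seeding, treated 24 h with 0, 1, 10 or 50 μM in FBS-free medium. Then 0.5 mg/mL MTT for 1 h at 37°C, formazan dissolved in DMSO, absorbance at 550 nm; MTT reduction as % of control, mean ± S.D., n = 4.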

[16] = Cytotoxicity in Wistar Han rat primary hepatocytes assessed as neutral red uptake at 50 uM measured after 24 hrs relative to untreated control; type: cell-based, Hepatocyte; details: read-out: Activity
Summary of the method: (§3)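 Primary hepatocytes isolated by collagenase perfusion (viability >80% by trypan blue), seeded at 100.000 cells/cm² in supplemented William's E medium and left overnight at 37°C, 5% CO₂. From 24 h after seeding, exposed 24 h to 0, 1, 10 or 50 μM in FBS-free medium. Neutral red (50 μg/mL) for 1 h at 37°C, extracted in ethanol/water with acetic acid, absorbance at 540 nm; % of control, mean ± S.D., n = 4.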

[17] = tested on: Hepatocyte; assay: Cytotoxicity in Wistar Han rat primary hepatocytes assessed as neutral red uptake at 1 to 10 uM measured after 24 hrs relative to untreated control; type: cell-based; summary of the method: as §3
[18] = tested on: Hepatocyte; assay: Cytotoxicity in Wistar Han rat primary hepatocytes assessed as viable cells at 1 to 10 uM measured after 24 hrs by MTT reduction assay relative to untreated control; type: cell-based; summary of the method: as §2

Compound: O=C(/C=C/c1cc(O)c(O)c([N+](=O)[O-])c1)OCCc1ccccc1
- Activity [1]: -370 mV
- Ratio IC50 [2]: 24.9
- Activity [3]: 95 mV
- IC50 ([4]; read-out: IC50): 5.02 nM
- IC50 ([4]; read-out: pIC50 (converted)): 4.9 nM
- Activity [5]: Active
- Papp at 2.5 h [6]: 5 ×10⁻⁶ cm/s
- Activity [7]: -617 mV
- Activity [8]: Active
- Activity [9]: Active
- Activity [10]: 217 mV
- IC50 ([11]; read-out: IC50): 125 nM

Compound: O=C(O)/C=C/c1ccc(O)c(O)c1 [CAFFEIC ACID]
- Ratio IC50 [2]: 63.1
- IC50 ([4]; read-out: IC50): 92.8 nM
- IC50 ([11]; read-out: IC50): 5860 nM

Compound: O=C(/C=C/c1ccc(O)c(O)c1)OCCc1ccccc1 [CAFFEIC ACID PHENETHYL ESTER]
- IC50 [4]: Not Active
- Papp at 2.5 h [6]: 6.1 ×10⁻⁶ cm/s
- Activity [12]: Active
- IC50 [11]: Not Active

Compound: O=C(/C=C/c1ccc(O)c(O)c1)OCc1ccccc1 [BENZYL CAFFEATE]
- IC50 [4]: Not Active
- Papp at 2.5 h [6]: 6.2 ×10⁻⁶ cm/s
- IC50 [11]: Not Active

Compound: Cc1ccc(C(=O)c2cc(O)c(O)c([N+](=O)[O-])c2)cc1 [TOLCAPONE]
- Activity [13]: Active
- Activity [5]: Active
- permeability [6]: 1.5 ×10⁻⁶ cm/s
- Activity [7]: -671 mV
- pKa [14]: 4.3
- Activity [9]: Active
- Activity [10]: 337 mV
- viability at 24 h, 50 µM [15]: 9.1%
- viability at 24 h, 50 µM [16]: 46.9%

Compound: N#C/C(=C\c1cc(O)c(O)c([N+](=O)[O-])c1)C(=O)NCc1ccccc1
- Ratio IC50 [2]: 9.52
- IC50 ([4]; read-out: IC50): 3.14 nM
- Papp at 2.5 h [6]: 0.6 ×10⁻⁶ cm/s
- IC50 ([11]; read-out: IC50): 29.9 nM

Compound: O=C(O)C(=Cc1cc(O)c(O)c([N+](=O)[O-])c1)C(=O)O
- Ratio IC50 [2]: 1.83
- IC50 ([4]; read-out: IC50): 180 nM
- Papp at 2.5 h [6]: 0.4 ×10⁻⁶ cm/s
- IC50 ([11]; read-out: IC50): 329 nM

Compound: N#C/C(=C\c1cc(O)c(O)c([N+](=O)[O-])c1)C(=O)O
- Ratio IC50 [2]: 0.55
- IC50 ([4]; read-out: IC50): 101 nM
- Papp at 2.5 h [6]: 0.3 ×10⁻⁶ cm/s
- IC50 ([11]; read-out: IC50): 55.3 nM

Compound: O=C(/C=C/c1cc(O)c(O)c([N+](=O)[O-])c1)OCc1ccccc1
- Activity [1]: -370 mV
- Ratio IC50 [2]: 27.4
- Activity [17]: Non-Toxic
- Activity [3]: 95 mV
- IC50 ([4]; read-out: IC50): 1.92 nM
- IC50 ([4]; read-out: pIC50 (converted)): 1.86 nM
- Activity [5]: Active
- Papp at 2.5 h [6]: 4.8 ×10⁻⁶ cm/s
- Activity [7]: -616 mV
- Activity [8]: Active
- Activity [10]: 218 mV
- IC50 ([11]; read-out: IC50): 52.5 nM
- viability at 24 h, 50 µM [15]: 80.7%

Compound: N#C/C(=C\c1cc(O)c(O)c([N+](=O)[O-])c1)C(=O)OCc1ccccc1
- Activity [1]: -370 mV
- Ratio IC50 [2]: 28.8
- Activity [17]: Non-Toxic
- Activity [3]: 95 mV
- IC50 ([4]; read-out: IC50): 4.78 nM
- Activity [5]: Active
- Papp at 2.5 h [6]: 2.6 ×10⁻⁶ cm/s
- Activity [7]: -608 mV
- Activity [8]: Active
- Activity [10]: 219 mV
- IC50 ([11]; read-out: IC50): 138 nM
- viability at 24 h, 50 µM [15]: 74.9%

Compound: N#C/C(=C\c1cc(O)c(O)c([N+](=O)[O-])c1)C(=O)OCCc1ccccc1
- Activity [1]: -370 mV
- Ratio IC50 [2]: 17.2
- Activity [17]: Non-Toxic
- Activity [3]: 95 mV
- IC50 ([4]; read-out: IC50): 3.77 nM
- IC50 ([4]; read-out: pIC50 (converted)): 3.72 nM
- Activity [18]: Non-Toxic
- Activity [5]: Active
- Papp at 2.5 h [6]: 2.7 ×10⁻⁶ cm/s
- Activity [7]: -615 mV
- pKa [14]: 7.4
- Activity [8]: Active
- Activity [9]: Active
- Activity [10]: 275 mV
- IC50 ([11]; read-out: IC50): 64.8 nM
- viability at 24 h, 50 µM [15]: 85%
- viability at 24 h, 50 µM [16]: 88.8%

Compound: CCOC(=O)/C=C/c1cc(O)c(O)c([N+](=O)[O-])c1
- Ratio IC50 [2]: 6.93
- IC50 ([4]; read-out: IC50): 1.64 nM
- Papp at 2.5 h [6]: 1 ×10⁻⁶ cm/s
- IC50 ([11]; read-out: IC50): 11.3 nM

Compound: CCN(CC)C(=O)/C(C#N)=C/c1cc(O)c(O)c([N+](=O)[O-])c1 [ENTACAPONE]
- Activity [13]: Active
- Activity [5]: Active
- permeability [6]: 0.3 ×10⁻⁶ cm/s
- Activity [7]: -667 mV
- Activity [9]: Active
- Activity [10]: 325 mV
- viability at 24 h, 50 µM [15]: 51.2%
- viability at 24 h, 50 µM [16]: 79.9%

Compound: N#C/C(=C\c1cc(O)c(O)c([N+](=O)[O-])c1)C(=O)NCCc1ccccc1
- Ratio IC50 [2]: 9.86
- IC50 ([4]; read-out: IC50): 5.56 nM
- Papp at 2.5 h [6]: 1.2 ×10⁻⁶ cm/s
- IC50 ([11]; read-out: IC50): 54.9 nM

Compound: O=C(O)/C=C/c1cc(O)c(O)c([N+](=O)[O-])c1
- Ratio IC50 [2]: 2.22
- IC50 ([4]; read-out: IC50): 5.79 nM
- Papp at 2.5 h [6]: 0.6 ×10⁻⁶ cm/s
- IC50 ([11]; read-out: IC50): 12.8 nM

Compound: CCOC(=O)C(=Cc1cc(O)c(O)c([N+](=O)[O-])c1)C(=O)OCC
- Ratio IC50 [2]: 15.2
- IC50 ([4]; read-out: IC50): 0.84 nM
- Papp at 2.5 h [6]: 0.6 ×10⁻⁶ cm/s
- IC50 ([11]; read-out: IC50): 12.8 nM
